{"source": "paper PMC2034471", "about": "(Nucleic Acids Research, 2007)", "molecules": {"B1": {"name": "ScRad9[754–931]: shorter fragment 754–931 of S. cerevisiae Rad9 (protein, UniProt P14737 754-931, looked up, fragment)", "chain": "GKDSKEQSYVFPEGIRTADNSFLSKDDIIFGNAVWCQYTWNYKFYPGILLEVDTNQDGCWIYFETGRSLTKDEDIYYLDIRIGDAVTFDGNEYVVVGLECRSHDLNIIRCIRGYDTVHLKKKNASGLLGKRTLIKALSSISLDLSEWAKRAKIILEDNEKNKGDAYRYLRHPIRGRKS"}, "B2": {"name": "ScRad9[754–931,C789A,C812S,C853S] (protein, UniProt P14737 754-931, looked up, variant C789A C812S C853S)", "chain": "GKDSKEQSYVFPEGIRTADNSFLSKDDIIFGNAVWAQYTWNYKFYPGILLEVDTNQDGSWIYFETGRSLTKDEDIYYLDIRIGDAVTFDGNEYVVVGLESRSHDLNIIRCIRGYDTVHLKKKNASGLLGKRTLIKALSSISLDLSEWAKRAKIILEDNEKNKGDAYRYLRHPIRGRKS"}, "B3": {"name": "Mm53BP1[1463–1617]: mouse 53BP1 fragment 1463–1617, tandem tudor region (protein)", "chain": "PFQAATGSSDGLDSSSSGNSFVGLRVVAKWSSNGYFYSGKITRDVGAGKYKLLFDDGYECDVLGKDILLCDPIPLDTEVTALSEDEYFSAGVVKGHRKESGELYYSIEKEGQRKWYKRMAVILSLEQGNRLREQYGLGPYEAVTPLTKAADISLD"}, "B4": {"name": "GST-ScRad9[754–947]: GST fusion of ScRad9[754–947] (protein)", "chain": "GKDSKEQSYVFPEGIRTADNSFLSKDDIIFGNAVWCQYTWNYKFYPGILLEVDTNQDGCWIYFETGRSLTKDEDIYYLDIRIGDAVTFDGNEYVVVGLECRSHDLNIIRCIRGYDTVHLKKKNASGLLGKRTLIKALSSISLDLSEWAKRAKIILEDNEKNKGDAYRYLRHPIRGRKSMTNVLSPKKHTDDEKD", "modifications": "left off: GST, end not stated, kept"}, "B5": {"name": "GST-ScRad9[750–917]: Rad9 construction reported by two different groups; stability by NMR tested here (protein, UniProt P14737 750-917, looked up, fragment)", "chain": "ETGSGKDSKEQSYVFPEGIRTADNSFLSKDDIIFGNAVWCQYTWNYKFYPGILLEVDTNQDGCWIYFETGRSLTKDEDIYYLDIRIGDAVTFDGNEYVVVGLECRSHDLNIIRCIRGYDTVHLKKKNASGLLGKRTLIKALSSISLDLSEWAKRAKIILEDNEKNKGD", "modifications": "GST tag"}, "B6": {"name": "fragments 1319–1480: human 53BP1 fragment 1319–1480 containing the RG-rich stretch (protein, UniProt Q12888 1319-1480, looked up, fragment)", "chain": "TSLSAMHSSGSSGKGAGPLRGKTSGTEPADFALPSSRGGPGKLSPRKGVSQTGTPVCEEDGDAGLGIRQGGKAPVTPRGRGRRGRPPSRTTGTRETAVPGPLGIEDISPNLSPDDKSFSRVVPRVPDSTRRTDVGAGALRRSDSPEIPFQAAAGPSDGLDAS"}, "B7": {"name": "1480–1616: human 53BP1 fragment 1480–1616 containing the tudor region (protein, UniProt Q12888 1480-1616, looked up, fragment)", "chain": "SSPGNSFVGLRVVAKWSSNGYFYSGKITRDVGAGKYKLLFDDGYECDVLGKDILLCDPIPLDTEVTALSEDEYFSAGVVKGHRKESGELYYSIEKEGQRKWYKRMAVILSLEQGNRLREQYGLGPYEAVTPLTKAAD"}}, "key": {"[1]": {"test_system": "mouse 53BP1 tudor fragment (1463–1617)", "assay": "isothermal titration calorimetry", "type": "binding", "conditions": "30°C; for Ka (ITC): 50 mM Tris/HCl pH 7.2, 50 mM NaCl, protein 18–33 µM, one-site model; for TΔS / ΔG / ΔH: ITC; for TΔS / ΔG: pH 7.2; for ΔH: pH 7.2, one-site model", "in_short": "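Protein in the cell titrated with H4-K20me2 or H4K20me2-long peptide, generally 10–15 times more concentrated, both equilibrated in the same buffer, by automatic 5–10 µl injections. The first 2 µl injection was excluded. Peaks were integrated and baseline-corrected. Heat of dilution was taken from peptide injected into buffer. One-site fitting gave n, Ka and ΔH.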"}, "[2]": {"test_system": "rad9Δ cells complemented with rad9ΔTudor allele", "assay": "resistance of yeast cells to genotoxic stress, spot test", "type": "cell-based, Saccharomyces cerevisiae", "conditions": "10-fold serial dilutions on YPD plates with drug; versus wild-type RAD9", "in_short": "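The rad9Δ-L157 full RAD9 deletion strain carried a URA3 YCp50 plasmid: empty, wild-type RAD9 under its own promoter, or RAD9 lacking tudor aa 754–947. Overnight YPD cultures were diluted to OD 0.1 and grown 4–5 h. Tenfold dilutions were spotted on YPD ± camptothecin or 4-nitroquinoline 1-oxide, or plates given UV (120 J/m2) or X-rays (150 Gy, 2.5 Gy/min).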"}, "[3]": {"test_system": "ScRad9[754–947]", "assay": "NMR titration of ScRad9[754–947] with histone peptides", "type": "binding, Saccharomyces cerevisiae", "conditions": "^1H-^15N HSQC, 600 MHz; protein 0.2–0.5 mM; 50 mM MES pH 6, 50 mM NaCl", "in_short": "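15N-labelled protein (0.2–0.5 mM) in 50 mM MES pH 6, 50 mM NaCl, 1 mM EDTA, 1 mM NaN3, protease inhibitors, TSP reference. Methyl-lysine H3-K79 and H4-K20 tail peptides titrated to 9-, 7-, 5- or 2-fold molar excess. Weighted shift |Δδ1H| + 0.1×|Δδ15N| plotted against ligand concentration; Kd fitted from the curves.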"}, "[4]": {"target": "Mm53BP1[1463–1617] (mouse) (UniProt P70399)", "assay": "NMR titration"}, "[5]": {"target": "Mm53BP1[1463–1617] (mouse, UniProt P70399 1463-1617)", "assay": "ITC"}, "[6]": {"assay": "aggregation / stability of Rad9 fragments in solution", "type": "physicochemical"}, "[7]": {"test_system": "DNA", "assay": "surface plasmon resonance, DNA binding", "conditions": "versus wild-type ScRad9[754–931]; data not shown"}, "[8]": {"test_system": "10 bp oligonucleotide", "conditions": "NMR; ref [15]; cited from earlier work"}, "[9]": {"test_system": "146 bp double-stranded DNA", "assay": "EMSA, 146 bp ds DNA", "type": "binding", "conditions": "DNA 26 nM, 2- to 128-fold molar excess of protein", "in_short": "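146 bp fragment made by PCR on a pUC(357.4) digest template and 5′-end labelled with 32P-ATP/T4 polynucleotide kinase at 37°C. Protein fragments incubated with labelled DNA for 2 h at 22°C in 50 mM Tris–HCl pH 8.0, 1 mM EDTA, 1 mM AEBSF, 1 mM DTT, 50 mM NaCl, 0.1% triton X-100. Resolved on pre-run 6% native polyacrylamide (29:1) in 0.5× TEG at 70 V. Complexes detected by autoradiography of dried gels at –80°C.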"}, "[10]": {"test_system": "H3 from calf thymus", "assay": "GST-pulldown, binding to histone H3", "conditions": "calf thymus H3, immunoblotting after elution from beads; data not shown"}, "[11]": {"test_system": "histone H3", "conditions": "GST fusion; ref [16],[32]; cited from earlier work"}, "[12]": {"test_system": "single-stranded and double-stranded DNA", "conditions": "EMSA; human 53BP1; ref [33]; cited from earlier work"}}, "note": "Ends that are not written are not given here. Me2 = dimethylated (lysine)", "data": [{"molecule": "GKGGAKRHRK*VLRDNIQGK [H4-K20me2-long]", "values": [{"measurement": "Ka (ITC)", "setting": "[1]", "result": "110000 ± 16000", "unit": "M⁻¹"}, {"measurement": "TΔS", "setting": "[1]", "result": 4.6, "unit": "kcal/mol"}, {"measurement": "ΔG", "setting": "[1]", "result": "–6.9 kcal/mol"}, {"measurement": "ΔH", "setting": "[1]", "result": "–2.3 ± 0.1 kcal/mol"}]}, {"molecule": "O=[N+]([O-])c1cc[n+]([O-])c2ccccc12", "note": "[4-nitroquinoline 1-oxide]", "values": [{"measurement": "sensitivity of rad9ΔTudor cells to DNA damage", "setting": "[2]", "result": "hypersensitivity to DNA damage"}]}, {"molecule": "KRHRK*ILRD [yeast H4K20me2]", "values": [{"measurement": "binding to ScRad9[754–947] (^1Hn and ^15N chemical shifts)", "setting": "[3]", "result": "cannot bind"}]}, {"molecule": "H3-K79me2 peptide", "values": [{"measurement": "Kd", "setting": "[4]", "result": 1500, "unit": "µM"}]}, {"molecule": "CC[C@@]1(O)C(=O)OCc2c1cc1n(c2=O)Cc2cc3ccccc3nc2-1", "note": "[camptothecin]", "values": [{"measurement": "sensitivity of rad9ΔTudor cells to DNA damage", "setting": "[2]", "result": "hypersensitivity to DNA damage which was particularly pronounced"}]}, {"molecule": "KRHRK*VLRD [metazoan H4K20me2]", "values": [{"measurement": "Ka (ITC)", "setting": "[1]", "result": "130000 ± 16000", "unit": "M⁻¹"}, {"measurement": "TΔS", "setting": "[1]", "result": 4.9, "unit": "kcal/mol"}, {"measurement": "ΔG", "setting": "[1]", "result": "–7.1 kcal/mol"}, {"measurement": "ΔH", "setting": "[1]", "result": "–2.2 ± 0.1 kcal/mol"}, {"measurement": "binding to ScRad9[754–947] (^1Hn and ^15N chemical shifts)", "setting": "[3]", "result": "cannot bind"}]}, {"molecule": "GKGGAKRHRKVLRDNIQGK (K* dimethylated (K20, tenth residue of the peptide))", "note": "[Metazoan H4-K20me2-long peptide]", "values": [{"measurement": "Ka", "setting": "[5]", "result": 110000, "unit": "M⁻¹"}, {"measurement": "Kd", "setting": "[5]", "result": 8.8, "unit": "µM"}, {"measurement": "dH", "setting": "[5]", "result": "-2.3 ± 0.1", "unit": "kcal/mol"}, {"measurement": "stoichiometry N", "setting": "[5]", "result": 1}]}, {"molecule": "KRHRK(Me2)VLRD", "note": "[Metazoan H4-K20me2 peptide]", "values": [{"measurement": "Ka", "setting": "[5]", "result": 130000, "unit": "M⁻¹"}, {"measurement": "Kd", "setting": "[5]", "result": 7.7, "unit": "µM"}, {"measurement": "dH", "setting": "[5]", "result": "-2.2 ± 0.1", "unit": "kcal/mol"}, {"measurement": "stoichiometry N", "setting": "[5]", "result": 1}]}, {"molecule": "B1", "values": [{"measurement": "aggregation propensity / rate relative to ScRad9[754–947]", "setting": "[6]", "result": "same aggregation propensity"}]}, {"molecule": "B2", "values": [{"measurement": "aggregation propensity / rate relative to ScRad9[754–947]", "setting": "[6]", "result": 1.5, "unit": "times faster"}, {"measurement": "DNA-binding capacity by surface plasmon resonance", "setting": "[7]", "result": "looses the DNA-binding capacity"}]}, {"molecule": "B3", "values": [{"measurement": "affinity for 10 bp oligonucleotide, in words", "setting": "[8]", "result": "millimolar affinity interaction"}, {"measurement": "interaction with 146 bp ds DNA by gel retardation", "setting": "[9]", "result": "could not detect any interaction"}]}, {"molecule": "B4", "values": [{"measurement": "H3 captured in GST-pull-down", "setting": "[10]", "result": "not together"}]}, {"molecule": "B5", "values": [{"measurement": "NMR signal lost", "setting": "[6]; after 2.5 h at 30°C", "result": 40, "unit": "%"}, {"measurement": "capture of histone H3", "setting": "[11]", "result": "capture of histone H3"}]}, {"molecule": "B6", "values": [{"measurement": "interaction with DNA in vitro", "setting": "[12]", "result": "interact with single-stranded and double-stranded DNA in vitro"}]}, {"molecule": "B7", "values": [{"measurement": "interaction with DNA in vitro", "setting": "[12]", "result": "interact with single-stranded and double-stranded DNA in vitro"}]}]}
